Columns and labels:
Format in all cases: functional
[1] = tested on: Acinetobacter johnsonii; experiment: Antibacterial activity against Acinetobacter johnsonii ATCC 17909 at 25 mg/ml after 24 hrs by agar diffusion test; conditions: ATCC 17909, 24 h, read-out: DIZ
How it was run: (§1)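 Agar diffusion: wells in agar filled with […] DMSO solution of compound at various concentrations; diameter of clear zone around application point measured. Bacteria grown 24 h at 37 °C on nutrient agar. Compounds first screened at 50 mg/ml; those active then tested at lower concentrations. Bracketed value = lowest concentration (mg/ml) giving zone >11 mm, reported only if activity retained at ≤1.25 mg/ml.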

[2] = tested on: Bacillus; experiment: Antibacterial activity against Bacillus idosus B 241 at 1 mg/ml after 24 hrs by agar diffusion test; conditions: B 241, 24 h, read-out: DIZ; how it was run: as §1
[3] = tested on: Bacillus subtilis; experiment: Antibacterial activity against Bacillus subtilis ATCC 6633 at 25 mg/ml after 24 hrs by agar diffusion test; conditions: ATCC 6633, 24 h, read-out: DIZ; how it was run: as §1
[4] = tested on: Priestia megaterium; experiment: Antibacterial activity against Bacillus megaterium NRRL 1353895 at 25 mg/ml after 24 hrs by agar diffusion test; conditions: NRRL 1353895, 24 h, read-out: DIZ; how it was run: as §1
[5] = tested on: Bacillus mycoides; experiment: Antibacterial activity against Bacillus mycoides DSMZ 274 at 25 mg/ml after 24 hrs by agar diffusion test; conditions: DSMZ 274, 24 h, read-out: DIZ; how it was run: as §1
[6] = tested on: Micrococcus luteus; experiment: Antibacterial activity against Sarcina lutea ATCC 9341 at 1 mg/ml after 24 hrs by agar diffusion test; conditions: ATCC 9341, 24 h, read-out: DIZ; how it was run: as §1
[7] = tested on: Bacillus cereus; experiment: Antibacterial activity against Bacillus cereus ATCC 11778 at 5 mg/ml after 24 hrs by agar diffusion test; conditions: ATCC 11778, 24 h, read-out: DIZ; how it was run: as §1
[8] = tested on: Bacillus cereus; experiment: Antibacterial activity against Bacillus cereus ATCC 11778 at 1 mg/ml after 24 hrs by agar diffusion test; conditions: ATCC 11778, 24 h, read-out: DIZ; how it was run: as §1
[9] = tested on: Micrococcus luteus; experiment: Antibacterial activity against Micrococcus luteus ATCC 9631 at 5 mg/ml after 24 hrs by agar diffusion test; conditions: ATCC 9631, 24 h, read-out: DIZ; how it was run: as §1
[10] = tested on: Micrococcus luteus; experiment: Antibacterial activity against Sarcina lutea ATCC 9341 at 25 mg/ml after 24 hrs by agar diffusion test; conditions: ATCC 9341, 24 h, read-out: DIZ
How it was run: (§2)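 Agar diffusion: bacteria grown 24 h at 37 °C on nutrient agar. Wells in the agar are filled with […] of compound solution in DMSO at various concentrations. The diameter of the clear zone around the application point is measured. Bracketed values give the lowest concentration (mg/ml) that produces a zone >11 mm. A first screen is run at 50 mg/ml.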

[11] = tested on: Acinetobacter johnsonii; experiment: Antibacterial activity against Acinetobacter johnsonii ATCC 17909 at 5 mg/ml after 24 hrs by agar diffusion test; conditions: ATCC 17909, 24 h, read-out: DIZ; how it was run: as §1
[12] = tested on: Acinetobacter johnsonii; experiment: Antibacterial activity against Acinetobacter johnsonii ATCC 17909 at 1 mg/ml after 24 hrs by agar diffusion test; conditions: ATCC 17909, 24 h, read-out: DIZ; how it was run: as §1
[13] = tested on: Micrococcus luteus; experiment: Antibacterial activity against Micrococcus luteus ATCC 9631 at 1 mg/ml after 24 hrs by agar diffusion test; conditions: ATCC 9631, 24 h, read-out: DIZ; how it was run: as §1
[14] = tested on: Escherichia coli; experiment: Antibacterial activity against Escherichia coli ATCC 8739 at 25 mg/ml after 24 hrs by agar diffusion test; conditions: ATCC 8739, 24 h, read-out: DIZ; how it was run: as §1
[15] = tested on: Bacillus subtilis; experiment: Antibacterial activity against Bacillus subtilis ATCC 6633 at 5 mg/ml after 24 hrs by agar diffusion test; conditions: ATCC 6633, 24 h, read-out: DIZ
How it was run: (§3)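 Agar diffusion: bacteria grown 24 h at 37 °C on nutrient agar; wells cut in the seeded agar are filled with compound solution in DMSO. Read-out is the diameter of the clear zone around the application point.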

[16] = tested on: Bacillus subtilis; experiment: Antibacterial activity against Bacillus subtilis ATCC 6633 at 1 mg/ml after 24 hrs by agar diffusion test; conditions: ATCC 6633, 24 h, read-out: DIZ; how it was run: as §1
[17] = tested on: Staphylococcus aureus; experiment: Antibacterial activity against Staphylococcus aureus NRRL B 313 at 5 mg/ml after 24 hrs by agar diffusion test; conditions: NRRL B 313, 24 h, read-out: DIZ; how it was run: as §2
[18] = tested on: Bacillus mycoides; experiment: Antibacterial activity against Bacillus mycoides DSMZ 274 at 1 mg/ml after 24 hrs by agar diffusion test; conditions: DSMZ 274, 24 h, read-out: DIZ; how it was run: as §1
[19] = tested on: Micrococcus luteus; experiment: Antibacterial activity against Micrococcus luteus ATCC 9631 at 25 mg/ml after 24 hrs by agar diffusion test; conditions: ATCC 9631, 24 h, read-out: DIZ; how it was run: as §1
[20] = tested on: Priestia megaterium; experiment: Antibacterial activity against Bacillus megaterium NRRL 1353895 at 1 mg/ml after 24 hrs by agar diffusion test; conditions: NRRL 1353895, 24 h, read-out: DIZ; how it was run: as §1
[21] = tested on: Priestia megaterium; experiment: Antibacterial activity against Bacillus megaterium NRRL 1353895 at 5 mg/ml after 24 hrs by agar diffusion test; conditions: NRRL 1353895, 24 h, read-out: DIZ; how it was run: as §1
[22] = tested on: Staphylococcus aureus; experiment: Antibacterial activity against Staphylococcus aureus NRRL B 313 at 1 mg/ml after 24 hrs by agar diffusion test; conditions: NRRL B 313, 24 h, read-out: DIZ; how it was run: as §3
[23] = tested on: Micrococcus luteus; experiment: Antibacterial activity against Sarcina lutea ATCC 9341 at 5 mg/ml after 24 hrs by agar diffusion test; conditions: ATCC 9341, 24 h, read-out: DIZ; how it was run: as §2
[24] = tested on: Escherichia coli; experiment: Antibacterial activity against Escherichia coli ATCC 8739 at 1 mg/ml after 24 hrs by agar diffusion test; conditions: ATCC 8739, 24 h, read-out: DIZ; how it was run: as §1
[25] = tested on: Staphylococcus aureus; experiment: Antibacterial activity against Staphylococcus aureus NRRL B 313 at 25 mg/ml after 24 hrs by agar diffusion test; conditions: NRRL B 313, 24 h, read-out: DIZ; how it was run: as §2
[26] = tested on: Bacillus mycoides; experiment: Antibacterial activity against Bacillus mycoides DSMZ 274 at 5 mg/ml after 24 hrs by agar diffusion test; conditions: DSMZ 274, 24 h, read-out: DIZ; how it was run: as §1
[27] = tested on: Escherichia coli; experiment: Antibacterial activity against Escherichia coli ATCC 8739 at 5 mg/ml after 24 hrs by agar diffusion test; conditions: ATCC 8739, 24 h, read-out: DIZ; how it was run: as §1
[28] = tested on: Bacillus cereus; experiment: Antibacterial activity against Bacillus cereus ATCC 11778 at 25 mg/ml after 24 hrs by agar diffusion test; conditions: ATCC 11778, 24 h, read-out: DIZ; how it was run: as §1
[29] = tested on: Bacillus; experiment: Antibacterial activity against Bacillus idosus B 241 at 25 mg/ml after 24 hrs by agar diffusion test; conditions: B 241, 24 h, read-out: DIZ; how it was run: as §1
[30] = tested on: Bacillus; experiment: Antibacterial activity against Bacillus idosus B 241 at 5 mg/ml after 24 hrs by agar diffusion test; conditions: B 241, 24 h, read-out: DIZ; how it was run: as §1

Q: Which zone of inhibition at 25000 µg/mL [1] does the source give for `CN[C@@H]1[C@H](O[C@H]2[C@H](O[C@H]3[C@H](O)[C@@H](O)[C@H](N=C(N)N)[C@@H](O)[C@@H]3N=C(N)N)O[C@@H](C)[C@]2(O)C=O)O[C@@H](CO)[C@H](O)[C@H]1O` [STREPTOMYCIN] here?
A: 30 mm

Q: And the zone of inhibition at 1000 µg/mL [2]?
A: 21 mm

Q: And the zone of inhibition at 25000 µg/mL [3]?
A: 35 mm

Q: And the zone of inhibition at 25000 µg/mL [4]?
A: 30 mm

Q: And the zone of inhibition at 25000 µg/mL [5]?
A: 35 mm

Q: And the zone of inhibition at 1000 µg/mL [6]?
A: 19 mm

Q: What about the zone of inhibition at 5000 µg/mL [7] of the same compound?
A: 28 mm

Q: And the zone of inhibition at 1000 µg/mL [8]?
A: 23 mm

Q: What about the zone of inhibition at 5000 µg/mL [9] of the same compound?
A: 25 mm

Q: And the zone of inhibition at 25000 µg/mL [10]?
A: 27 mm

Q: And the zone of inhibition at 5000 µg/mL [11]?
A: 24 mm

Q: And the zone of inhibition at 1000 µg/mL [12]?
A: 20 mm

Q: What about the zone of inhibition at 1000 µg/mL [13] of the same compound?
A: 20 mm

Q: What about the zone of inhibition at 25000 µg/mL [14] of the same compound?
A: 35 mm

Q: What about the zone of inhibition at 5000 µg/mL [15] of the same compound?
A: 30 mm

Q: And the zone of inhibition at 1000 µg/mL [16]?
A: 25 mm

Q: And the zone of inhibition at 5000 µg/mL [17]?
A: 26 mm

Q: What about the zone of inhibition at 1000 µg/mL [18] of the same compound?
A: 25 mm

Q: What about the zone of inhibition at 25000 µg/mL [19] of the same compound?
A: 30 mm

Q: And the zone of inhibition at 1000 µg/mL [20]?
A: 20 mm

Q: And the zone of inhibition at 5000 µg/mL [21]?
A: 25 mm

Q: What about the zone of inhibition at 1000 µg/mL [22] of the same compound?
A: 20 mm

Q: And the zone of inhibition at 5000 µg/mL [23]?
A: 22 mm

Q: And the zone of inhibition at 1000 µg/mL [24]?
A: 23 mm

Q: What about the zone of inhibition at 25000 µg/mL [25] of the same compound?
A: 32 mm

Q: What about the zone of inhibition at 5000 µg/mL [26] of the same compound?
A: 30 mm

Q: What about the zone of inhibition at 5000 µg/mL [27] of the same compound?
A: 26 mm

Q: And the zone of inhibition at 25000 µg/mL [28]?
A: 30 mm

Q: What about the zone of inhibition at 25000 µg/mL [29] of the same compound?
A: 30 mm

Q: What about the zone of inhibition at 5000 µg/mL [30] of the same compound?
A: 27 mm

Source: ChEMBL document CHEMBL1932986, “Synthesis and in vitro antimycobacterial activity of compounds derived from (R)- and (S)-2-amino-1-butanol - The crucial role of the configuration” (Eur J Med Chem, 2012)
